High-throughput results deposited in PubChem BioAssay by Johns Hopkins Ion Channel Center.
TRPC4 inh: inhibitors of mouse TRPC4 channel, primary screen, Fluo4 calcium, HEK293 TRPC4beta/mu-opioid cells | B-score at 10 µM | AID 2247, 2010 | hit rate 0.39% among 300,000 | DAMGO-evoked Fluo4 calcium flux; hits give low values;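 active means B-score over 3 SD under the library average, no early fluorescence shift, positive overall ratio signal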
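Assay system: HEK293 cells with stable TRPC4beta plus mu-opioid receptor expression. Dosing: single dose. Measured by: Fluo4 Ca2+ flux fluorescence. Also added: DAMGO in two steps, submaximal then maximal. Read-out: B score from integrated Fluo4 fluorescence ratio.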
TRPC4 potent: positive allosteric modulators of TRPC4, primary screen, cell-based, mouse TRPC4beta, HEK293 mu-opioid, Fluo-4 calcium. Short transient receptor potential channel 4 (Mus musculus), Q9QUQ5. DAMGO EC20, Fluo-4 Ca2+ flux; hits give high values. B-score at 10 µM. hit rate 0.42% among 310,000;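 active means B-score of calcium response area above 5 SD of library B-scores, with initial fluorescence ratio within 5 SD of library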
TRPC4 act: activators of mouse TRPC4 channel, primary screen, Fluo4 calcium, HEK293 TRPC4beta/mu-opioid cells. B-score at 10 µM. hit rate 0.49% among 310,000. Fluo4 calcium fluorescence; hits give high values. Short transient receptor potential channel 4 (Mus musculus), Q9QUQ5;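 active means B-score above 5 SD of library B-scores, and initial fluorescence ratio not above library mean plus 5 SD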;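 further: positive B-score marks a calcium rise read as TRPC4 activation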
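Assay system: HEK293 stable line with TRPC4beta plus mu-opioid receptor. Times: dye 45 min RT, read 110 s. Measured by: kinetic Fluo4 calcium fluorescence. Measure: B score of integrated ratio. Controls: assay buffer as low control, maximal DAMGO as high control.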
TRPC6 act: mouse TRPC6 channel activators, primary screen, cell-based, HEK293, membrane potential dye; HEK293-TRPC6 membrane potential dye fluorescence; hits give high values; B-score at 10 µM; hit rate 0.13% among 310,000;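 active means B-score of the integrated fluorescence ratio above library mean plus 3 SD, and starting fluorescence ratio within library mean plus 5 SD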;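 further: higher score means more depolarization so channel activation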
Target sequence (Q61143 whole entry, looked up): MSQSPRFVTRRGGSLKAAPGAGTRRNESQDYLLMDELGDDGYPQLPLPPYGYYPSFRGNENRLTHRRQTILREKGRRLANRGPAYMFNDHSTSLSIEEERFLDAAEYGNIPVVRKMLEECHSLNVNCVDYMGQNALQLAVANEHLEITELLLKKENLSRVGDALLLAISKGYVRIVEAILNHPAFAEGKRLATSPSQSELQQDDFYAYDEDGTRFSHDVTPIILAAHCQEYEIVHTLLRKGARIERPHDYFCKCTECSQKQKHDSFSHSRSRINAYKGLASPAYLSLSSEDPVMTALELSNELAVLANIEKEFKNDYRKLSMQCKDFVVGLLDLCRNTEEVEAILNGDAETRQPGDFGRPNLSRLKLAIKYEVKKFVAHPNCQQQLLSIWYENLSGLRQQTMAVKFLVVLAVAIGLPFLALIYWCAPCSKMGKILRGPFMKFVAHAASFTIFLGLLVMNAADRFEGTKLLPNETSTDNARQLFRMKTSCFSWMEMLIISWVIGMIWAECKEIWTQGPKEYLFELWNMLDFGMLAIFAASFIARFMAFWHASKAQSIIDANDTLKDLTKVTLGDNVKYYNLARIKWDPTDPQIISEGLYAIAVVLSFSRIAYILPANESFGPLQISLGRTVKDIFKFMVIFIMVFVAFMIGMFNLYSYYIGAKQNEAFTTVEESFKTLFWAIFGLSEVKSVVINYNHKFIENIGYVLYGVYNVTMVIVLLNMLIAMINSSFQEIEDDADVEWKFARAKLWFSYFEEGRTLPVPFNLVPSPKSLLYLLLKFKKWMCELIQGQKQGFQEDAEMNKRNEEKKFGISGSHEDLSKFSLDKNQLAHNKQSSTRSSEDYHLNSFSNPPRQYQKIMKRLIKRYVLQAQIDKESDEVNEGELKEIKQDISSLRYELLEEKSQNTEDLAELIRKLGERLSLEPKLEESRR
TRPC6 inh: mouse TRPC6 channel inhibitors, primary screen, cell-based, HEK293, membrane potential dye; Short transient receptor potential channel 6 (Mus musculus), Q61143; ACh-evoked depolarization; hits give low values; B-score at 10 µM; hit rate 1.1% among 310,000;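 active means B-score under library mean minus 3 SD, initial fluorescence not abnormally high, positive integrated signal ratio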;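 further: B-score derived from integrated fluorescence ratio over the kinetic read; more negative B-score means stronger inhibition of depolarization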
TRPC4 sel inh 2: mouse TRPC4 off-target activity of TRPC6 inhibitors, second screen. shares compounds with TRPC6 inh. HEK293 TRPC4/MOR, membrane potential dye fluorescence; channel activated by saturating DAMGO dose. inhibition, % at 10 µM. hit rate 42% among 920. AID 2776;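 active means compounds whose fluorescence signal differed from control wells by over 3 SD, either direction, in both duplicate plates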
TRPC4 spec: mouse TRPC4 modulation by TRPC6 hits, confirmation, selectivity assay for TRPC6 inhibitor project, cell-based, HEK293 TRPC4/mu-opioid, membrane potential dye | shares compounds with TRPC6 inh | membrane potential fluorescence | activity change, negative = inhibition, % at 10 µM | hit rate 61% among 920 | AID 2777, 2010;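 active means rise or fall in signal beyond 3 SD of buffer-only wells in both replicate plates, either sign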;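 further: integrated kinetic ratio of fluorescence range over baseline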
HEK293 MPD ctr 2-1: nonspecific membrane potential effects, parental HEK293, confirmation, counter-screen for TRPC6 inhibitor project, cell-based, second counter screen; shares compounds with TRPC6 inh; parental HEK293 membrane potential dye fluorescence; maximal acetylcholine challenge after compound addition; signal change vs control, % at 10 µM; hit rate 31% among 920; AID 2779, 2010;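 active means membrane potential signal moving either way by over 3 SD of the maximum-effect control, in both duplicate plates, meaning non-specific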
HEK293 MPD ctr-1: membrane potential modulation in parental HEK293, confirmation, counter-screen for TRPC6 inhibitor project, cell-based; shares compounds with TRPC6 inh; parental HEK293 membrane potential dye fluorescence; membrane potential signal change, % at 10 µM; hit rate 60% among 920; AID 2780, 2010;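 active means membrane potential signal shifting up or down by more than 3 SD of buffer-only wells, on both duplicate plates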
HEK293 MPD ctr-2: parental HEK293 membrane potential modulation, confirmation, counter-screen for TRPC6 modulator project, cell-based | shares compounds with TRPC6 inh | membrane potential dye fluorescence | membrane potential signal change, % at 10 µM | hit rate 51% among 2,400 | AID 488924, 2010;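 active means membrane potential signal moves up or down beyond 5 SD from buffer-only wells, on both duplicate plates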
HEK293 MPD ctr 2-2: second counter-screen for TRPC6 modulators: effect in parental HEK293 cells; membrane potential dye fluorescence; after compound, maximal acetylcholine stimulation; hit rate 14% among 2,400; AID 488926; shares compounds with TRPC6 inh; inhibition, % at 10 µM;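 active means membrane potential signal drops by more than 5 SD from the mean control signal, in both duplicate plates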
TRPC4/MOR mod: TRPC4 modulation by TRPC6 hit compounds, confirmation, selectivity assay for TRPC6 modulator project, cell-based, HEK293 TRPC4/mu-opioid, membrane potential dye, mouse. shares compounds with TRPC6 inh. membrane potential fluorescence. percent change from control (negative = decrease, positive = increase), % at 10 µM. hit rate 69% among 2,400;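 active means membrane potential signal moved up or down beyond 5 SD of buffer control wells, in both duplicate plates, actives on both sides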
TRPC4/MOR inh 2: second selectivity test of TRPC6 modulators against mouse TRPC4 | shares compounds with TRPC6 inh | HEK293 TRPC4/mu-opioid, membrane potential dye fluorescence; stimulated with maximal-effect DAMGO | inhibition, % at 10 µM | hit rate 55% among 2,400 | AID 488928;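 active means drop in membrane potential signal beyond 5 SD of the control wells in both duplicate plates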;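 further: TRPC4 counter screen for TRPC6 hits run under conditions tuned for TRPC6 not TRPC4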
TRPC6 inh conf: mouse TRPC6 channel inhibitors, confirmation, HEK293 cells, membrane potential dye, duplicate; shares compounds with TRPC6 inh; ACh-evoked depolarization; inhibition, % at 10 µM; hit rate 43% among 3,300;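 active means fluorescence ratio falls more than 5 SD below the full-stimulation control mean, in both duplicate runs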;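 further: integrated fluorescence ratio of peak minus minimum over baseline after agonist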
TRPC6 act confirm: mouse TRPC6 channel activators, confirmation, HEK293 cells, membrane potential dye, duplicate; HEK293-TRPC6 membrane potential dye fluorescence, FDSS; shares compounds with TRPC6 inh; AID 488961, 2010; activation, % at 10 µM; hit rate 11% among 2,800;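 active means ratio signal rise beyond 5 SD above unstimulated control wells' mean, seen in both duplicate runs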
Numbers stand for hits. An excerpt weighted towards active compounds, which were near 2.3% of everything screened.

`CCN1CCN(Cc2cc(Br)ccc2O)CC1` gave TRPC4 inh inactive, TRPC4 potent 23, TRPC4 act inactive, TRPC6 act inactive and TRPC6 inh inactive.
Screening Oc1ccccc1-[n+]1c(-c2ccccc2)cc(-c2ccccc2)cc1-c1ccccc1 returned TRPC4 inh inactive, TRPC4 potent inactive, TRPC4 act inactive, TRPC6 act inactive and TRPC6 inh inactive.
Cc1ccc(C2N(c3ccccn3)C(=O)C3CCCN32)o1 (stereo unspecified) was read as TRPC4 inh inactive, TRPC4 potent inactive, TRPC4 act inactive, TRPC6 act inactive and TRPC6 inh inactive.
`COc1cccc(CNCCc2c[nH]c3ccccc23)c1` gave TRPC4 inh inactive, TRPC4 potent inactive, TRPC4 act inactive, TRPC6 act inactive and TRPC6 inh inactive.
Screening c1ccc(C(OCCN2CCNCC2)c2ccccc2)cc1 returned TRPC4 inh inactive, TRPC4 potent inactive, TRPC4 act inactive, TRPC6 act inactive and TRPC6 inh inactive.
`CCCCCCn1c(=O)c(C(=O)Nc2ncccc2C)c(O)c2ccccc21` gave TRPC4 inh inactive, TRPC4 potent inactive, TRPC4 act inactive, TRPC6 act inactive and TRPC6 inh inactive.
For Cc1ccccc1-[n+]1c(-c2ccccc2)cc(-c2ccccc2)cc1-c1ccccc1 the results were TRPC4 inh inactive, TRPC4 potent inactive, TRPC4 act inactive, TRPC6 act inactive, TRPC6 inh -10, TRPC4 sel inh 2 60%, TRPC4 spec 20%, HEK293 MPD ctr 2-1 inactive, HEK293 MPD ctr-1 7.1%, TRPC6 inh conf 100% and TRPC6 act confirm inactive.
For COc1ccc(-c2cc(-c3ccccc3)[n+](C)c(-c3ccccc3)c2)cc1 the results were TRPC4 inh inactive, TRPC4 potent inactive, TRPC4 act inactive, TRPC6 act inactive, TRPC6 inh -5.6, HEK293 MPD ctr-2 inactive, HEK293 MPD ctr 2-2 inactive, TRPC4/MOR mod inactive, TRPC4/MOR inh 2 inactive, TRPC6 inh conf inactive and TRPC6 act confirm inactive.
COc1ccc(-[n+]2c(-c3ccccc3)cc(-c3ccc(C)cc3)cc2-c2ccccc2)cc1 was read as TRPC4 inh inactive, TRPC4 potent inactive, TRPC4 act inactive, TRPC6 act inactive, TRPC6 inh -9.1, TRPC4 sel inh 2 inactive, TRPC4 spec 17%, HEK293 MPD ctr 2-1 inactive, HEK293 MPD ctr-1 18% and TRPC6 inh conf 70%.
Screening Cc1ccc(Cc2c(C)nc3nc(SCC(=O)N4CCC5(CC4)OCCO5)nn3c2C)cc1 returned TRPC4 inh inactive, TRPC4 potent inactive, TRPC4 act inactive, TRPC6 act 13, TRPC6 inh -11, HEK293 MPD ctr-2 184%, HEK293 MPD ctr 2-2 inactive, TRPC4/MOR mod 32%, TRPC4/MOR inh 2 38%, TRPC6 inh conf 46% and TRPC6 act confirm 152%.
Screening O=C(c1ccccc1F)c1cn(CC(=O)N2CCCCC2)c2ccccc12 returned TRPC4 inh inactive, TRPC4 potent inactive, TRPC4 act inactive, TRPC6 act inactive and TRPC6 inh inactive.
Screening Cc1cccc(-c2nc3ccc(C(=O)N4CCC5(CC4)OCCO5)cc3nc2-c2cccc(C)c2)c1 returned TRPC4 inh inactive, TRPC4 potent inactive, TRPC4 act inactive, TRPC6 act 13, TRPC6 inh -7.3, HEK293 MPD ctr-2 inactive, HEK293 MPD ctr 2-2 inactive, TRPC4/MOR mod 14%, TRPC4/MOR inh 2 inactive, TRPC6 inh conf 79% and TRPC6 act confirm 116%.
Screening Cc1ccc(OP(=O)(Nc2cccc(C)c2)Oc2ccc(C)cc2)cc1 returned TRPC4 inh inactive, TRPC4 potent inactive, TRPC4 act inactive, TRPC6 act inactive and TRPC6 inh inactive.
Screening CN1CCN(c2ccc([N+](=O)[O-])c(N3CCCCC3)c2)CC1 returned TRPC4 inh inactive, TRPC4 potent inactive, TRPC4 act inactive, TRPC6 act inactive and TRPC6 inh inactive.
